The source made the active and inactive calls. The calls are words filed in the database; no cut-off is given here.
Key:
[1] = tested on: BT-474; assay: Antiproliferative activity against human BT-474 cells incubated for 72 hrs by MTT assay; type: functional, cell-based; settings: BT-474, 72 h
Method in brief: (§1)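 Cells seeded at 5 × 10^3/well and allowed to attach overnight, then washed with PBS. Compound diluted from 10 mM DMSO stock into medium (100 ng/mL HGF added for c-Met-expressing cells), in triplicate, 72 h at 37 °C. MTT added for 4 h, formazan dissolved in DMSO, absorbance read at 570 nm. Cell numbers taken from a standard curve; IC50 calculated.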

[2] = tested on: SK-BR-3; assay: Antiproliferative activity against human SK-BR-3 cells incubated for 72 hrs by MTT assay; type: functional, cell-based; settings: SK-BR-3, 72 h; method in brief: as §1
[3] = tested on: MCF7; assay: Antiproliferative activity against human MCF7 cells incubated for 72 hrs by MTT assay; type: functional, cell-based; settings: MCF7, 72 h; method in brief: as §1
[4] = tested on: T47D; assay: Antiproliferative activity against human T47D cells incubated for 72 hrs by MTT assay; type: functional, cell-based; method in brief: as §1
[5] = tested on: MDA-MB-468; assay: Antiproliferative activity against human MDA-MB-468 cells incubated for 72 hrs by MTT assay; type: functional, cell-based; settings: MDA-MB-468, 72 h; method in brief: as §1
[6] = tested on: MDA-MB-231; assay: Antiproliferative activity against human MDA-MB-231 cells incubated for 72 hrs by MTT assay; type: functional, cell-based; settings: MDA-MB-231, 72 h; method in brief: as §1
[7] = biological target: Serine/threonine-protein kinase mTOR (Homo sapiens) (UniProt P42345); assay: Inhibition of mTOR in human MDA-MB-231 cells assessed as reduction in phosphorylated 4E-BP1 level at 15 to 25 uM by Western blot analysis; type: cell-based; settings: dose 15-25 µM
Method in brief: (§2)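 Cells seeded at 5 × 10^5 per 100 mm dish and allowed to attach overnight. Treated with compound or DMSO for 72 h (HGF 100 ng/mL added for MDA-MB-231). Lysed in RIPA buffer with protease inhibitors. 30 μg protein run on SDS-PAGE, transferred to PVDF, blocked in 5% BSA/TBST. Primary antibodies overnight at 4 °C, HRP secondary antibodies, chemiluminescent detection.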

[8] = biological target: Serine/threonine-protein kinase mTOR (Homo sapiens) (UniProt P42345); assay: Inhibition of mTOR in human MDA-MB-231 cells assessed as reduction in p-S6K level at 15 to 25 uM by Western blot analysis; type: cell-based; settings: dose 15-25 µM; method in brief: as §2
[9] = biological target: Serine/threonine-protein kinase mTOR (Homo sapiens) (UniProt P42345); assay: Inhibition of mTOR in human […] cells assessed as reduction in phosphorylated 4E-BP1 level at 15 to 25 uM by Western blot analysis; type: cell-based; settings: MCF7, dose 15-25 µM; method in brief: as §2
[10] = biological target: Serine/threonine-protein kinase mTOR (Homo sapiens) (UniProt P42345); assay: Inhibition of mTOR in human […] cells assessed as reduction in p-S6K level at 15 to 25 uM by Western blot analysis; type: cell-based; settings: MCF7, dose 15-25 µM; method in brief: as §2
[11] = tested on: MDA-MB-231; assay: Induction of autophagy in human MDA-MB-231 cells assessed as increase in beclin-1 level by Western blotting analysis; type: functional, cell-based; settings: dose 15-25 µM; method in brief: as §2
[12] = tested on: MCF7; assay: Induction of autophagy in human MCF7 cells assessed as increase in beclin-1 level by Western blotting analysis; type: functional, cell-based; settings: dose 15-25 µM; method in brief: as §2
[13] = tested on: MDA-MB-231; assay: Induction of autophagy in human MDA-MB-231 cells assessed as increase in LC3 level by Western blotting analysis; type: functional, cell-based; settings: dose 15-25 µM; method in brief: as §2
[14] = tested on: MCF7; assay: Induction of autophagy in human MCF7 cells assessed as increase in LC3 level by Western blotting analysis; type: functional, cell-based; settings: dose 15-25 µM; method in brief: as §2
[15] = biological target: T1, mTORC2 (Homo sapiens) (UniProt P42345+Q6R327+Q9BVC4+Q9BPZ7); assay: Inhibition of mTORC2 in human MDA-MB-231 cells assessed as reduction in Akt phosphorylation at Ser473 residue at 15 to 25 uM by Western blot analysis; type: cell-based; settings: dose 15-25 µM; method in brief: as §2
[16] = biological target: T1, mTORC2 (Homo sapiens); assay: Inhibition of mTORC2 in human MCF7 cells assessed as reduction in Akt phosphorylation at Ser473 residue at 15 to 25 uM by Western blot analysis; type: cell-based; settings: dose 15-25 µM; method in brief: as §2
[17] = tested on: MDA-MB-231; assay: Antimigratory activity in human MDA-MB-231 cells assessed as inhibition of cell migration after 23 hrs by scratch wound healing assay; type: functional, cell-based
Method in brief: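 Cells seeded at 1 × 10^5/well and grown to a confluent monolayer, then scratched with a 200 μL pipet tip. Held 5 h in serum-free medium, then given medium with HGF (100 ng/mL) plus compound or DMSO. Norstictic acid (15 μM) was the positive control. Wound width photographed at 0 h and followed up to 24 h; cells MeOH-fixed. Percent migration from wound thickness versus DMSO wells; IC50 calculated.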

[18] = tested on: MDA-MB-231; assay: Anti-invasive activity in human MDA-MB-231 cells after 24 hrs […]; type: functional, cell-based; settings: MDA-MB-231, 24 h

IC50 [1]: 15.1 µM
IC50 [2]: 14.4 µM
IC50 [3]: 11.2 µM
IC50 [4]: 15.9 µM
IC50 [5]: 13.7 µM
IC50 [6]: 13.1 µM
inhibition [7]: Active
inhibition [8]: Active
inhibition [9]: Active
inhibition [10]: Active
inhibition [15]: Active
inhibition [16]: Active
IC50 ([17]; MDA-MB-231, 23 h): 13.7 µM
IC50 [18]: 14.2 µM
SMILES: CC(=O)C1=C(O)C=C2Oc3c(C(C)=O)c(O)c(C)c(O)c3[C@]2(C)C1=O [(-)-USNIC ACID]
Activity [11]: Dose-Dependent Effect
Activity [12]: Dose-Dependent Effect
Activity [13]: Dose-Dependent Effect
Activity [14]: Dose-Dependent Effect
Activity [17]: Dose-Dependent Effect
